This is an account of results in paper PMC9048702 (RSC Advances, 2020).

One series has as its system HepG2 cells. The series can be described thus: MTT anti-proliferative assay, HepG2. It is filed as cell-based, human. Particulars: HepG2, 48 h, read-out: IC50 HepG2. Put shortly:
(§1)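 HepG2 (passage 11), MCF7 (passage 13) and normal WI-38 fibroblasts were seeded at […]. Cells were exposed to test compound at 0.5, 1, 10, 20, 50 and 100 μM for 48 h, then incubated with MTT for 4 h. Formazan was dissolved in DMSO and read at 570 nm. Untreated and doxorubicin-treated cells were included. IC50 came from dose–response curves, mean ± SEM of two independent experiments.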
On the technique in general: Formazan colour is commonly taken as a measure of viable cells.

A further series concerns MCF7 cells. In words: MTT anti-proliferative assay, MCF7. In kind it is cell-based, human. Particulars: MCF7, 48 h, read-out: IC50 MCF7. Summed up: as §1
A further series has as its system p53. In words: qRT-PCR expression of p53 in HepG2. To be noted: HepG2, 8 h incubation at IC50 concentration, mean ± SEM. It is filed as cell-based, human. Background: Quantitative PCR measures a nucleic acid by following its amplification.
A further series relates to txnrd1. In words: qRT-PCR expression of txnrd1 in HepG2. In kind it is cell-based, human. Particulars: for Fold induction from untreated cells Txnrd1: HepG2, 8 h incubation at IC50 concentration, mean ± SEM; for down-regulation (inhibition) of txnrd1 expression: HepG2, 8 h.
Another series deals with caspase 3. In words: qRT-PCR expression of caspase 3 in HepG2. In kind it is cell-based, human. Particulars: HepG2, 8 h incubation at IC50 concentration, mean ± SEM.
Another series relates to WI-38 cells. In words: MTT assay, normal fibroblasts WI-38. Particulars: read-out: IC50 WI-38, WI-38 normal fibroblasts, 48 h, mean ± SEM. In kind it is cell-based.
Series [1] concerns HepG2, MCF7 and WI-38 cells. In words: MTT anti-proliferative assay, cell lines summarised together in text. In kind it is cell-based. Particulars: Homo sapiens. Summed up:
as §1

Series [2] deals with topoisomerase II (Topo II). In words: Topo II concentration in HepG2 cells, sandwich ELISA. It is filed as cell-based, human. Particulars: HepG2, IC50 concentration, 8 hours. For orientation: In an ELISA, binding on a coated surface is turned into a signal by an enzyme label.
A further series has as its system cdk1. The series can be described thus: qRT-PCR expression of cdk1 in HepG2. In kind it is cell-based, human. To be noted: for inhibition in cdk1 expression: HepG2, 8 h.
Series [3] has as its system p38 mitogen-activated protein kinase (MAPK). The series can be described thus: MAPK concentration in HepG2 cells, sandwich ELISA. In kind it is cell-based, human. Particulars: HepG2, IC50 concentration, 8 hours.
The test system of another series is cleaved caspase 3. The series can be described thus: Active cleaved caspase 3 activity in HepG2, colorimetric kit. Particulars: HepG2, IC50 concentration, 12 h. In kind it is cell-based, human.
Setting [4] is: read-out: IC50 against cancer cell lines.

Values joined by “and” are separate entries in the source; they are usually repeats but may differ in a detail not shown here. Identical values can stand only once. Like-named read-outs stand apart in the source and are kept apart here. Marks after values point to notes of the source that are not given here.

For the compound `CC(=O)c1ccc(NC(=O)CSc2nnc(-c3n[nH]c(=O)c4ccccc34)o2)cc1` [Compound 4a, N-(4-Acetylphenyl)-2-((5-(4-oxo-3,4-dihydrophthalazin-1-yl)-1,3,4-oxadiazol-2-yl)thio)acetamide], the IC50 in the series on HepG2 cells (Homo sapiens) came out at 72.6 ± 4.8 µM; with MCF7 cells (Homo sapiens), 76.2 ± 4.7 µM.

In the case of `Cc1ccc(NCSc2nnc(-c3nn(CNc4ccc(C)cc4)c(=O)c4ccccc34)o2)cc1` [Compound 7a, 2-((p-Tolylamino)methyl)-4-(5-(((p-tolylamino)methyl)thio)-1,3,4-oxadiazol-2-yl)phthalazin-1(2H)-one], the IC50 in the series with HepG2 cells (Homo sapiens) came to 23.5 ± 2.8 µM; in the series with MCF7 cells (Homo sapiens) it was 26.2 ± 2.5 µM.

Consider `O=c1c2ccccc2c(-c2nnc(SCNc3ccc([N+](=O)[O-])cc3)o2)nn1CNc1ccc([N+](=O)[O-])cc1` [Compound 7e, 2-(((4-Nitrophenyl)amino)methyl)-4-(5-((((4-nitrophenyl)amino)methyl)thio)-1,3,4-oxadiazol-2-yl)phthalazin-1(2H)-one], for which the “Fold induction from untreated cells p53” value in the series with p53 is 2 fold and 2.02 ± 0.08 ^a fold. For the same compound, the IC50 in the series on HepG2 cells (Homo sapiens) was 7 ± 1.5 µM; with MCF7 cells (Homo sapiens) it was 8.4 ± 0.9 µM; in the series with WI-38 cells, 21.6 ± 1.8 µM; in [1] (setting [4]), 5.5 to 15 µM. Also, in the series with txnrd1, the “Fold induction from untreated cells Txnrd1” value is on record as 1.11 ± 0.10 fold. Besides, in the series with caspase 3, the “Fold induction from untreated cells Caspase 3” value was 2 fold and 2.22 ± 0.14 ^a fold.

With `O=C(CSc1nnc(-c2n[nH]c(=O)c3ccccc23)o1)c1cccc([N+](=O)[O-])c1` [Compound 2d, 4-(5-((2-(3-Nitrophenyl)-2-oxoethyl)thio)-1,3,4-oxadiazol-2-yl)phthalazin-1(2H)-one], the IC50 with HepG2 cells (Homo sapiens) and in the series on MCF7 cells (Homo sapiens) was greater than 100 µM throughout.

Turning to `NS(=O)(=O)c1ccc(NC(=O)CSc2nnc(-c3n[nH]c(=O)c4ccccc34)o2)cc1` [Compound 4b, 2-((5-(4-Oxo-3,4-dihydrophthalazin-1-yl)-1,3,4-oxadiazol-2-yl)thio)-N-(4-sulfamoylphenyl)acetamide], the IC50 in the series on HepG2 cells (Homo sapiens) was 83.9 ± 5.2 µM; in the series with MCF7 cells (Homo sapiens), greater than 100 µM.

As for “S-(5-(4-Oxo-3,4-dihydrophthalazin-1-yl)-1,3,4-oxadiazol-2-yl)2-(2-isonicotinoylhydrazinyl)ethanethioate [Compound 3]”, the IC50 in the series on HepG2 cells (MTT, mean ± SEM) worked out at 38.4 ± 3.5 µM; with MCF7 cells (MTT, mean ± SEM), 40 ± 3.6 µM; with WI-38 cells, 44.6 ± 4.2 µM.

As for `COc1ccc(NCSc2nnc(-c3nn(CNc4ccc(OC)cc4)c(=O)c4ccccc34)o2)cc1` [Compound 7d, 2-(((4-Methoxyphenyl)amino)methyl)-4-(5-((((4-methoxyphenyl)amino)methyl)thio)-1,3,4-oxadiazol-2-yl)phthalazin-1(2H)-one], the “Fold induction from untreated cells p53” value in the series on p53 is 2 fold and 2.16 ± 0.12 ^a fold. For the same compound, the results for the IC50 (in the series on HepG2 cells (Homo sapiens); with MCF7 cells (Homo sapiens); in [1] (setting [4])) were 6.3 ± 0.7 µM, 5.5 ± 0.4 µM and 5.5 to 15 µM, respectively. Also, the “Fold induction from untreated cells Txnrd1” value with txnrd1 is reported as 1.02 ± 0.16 fold. Further, in the series with caspase 3, the “Fold induction from untreated cells Caspase 3” value is 2 fold and 1.96 ± 0.09 ^a fold. Also, in series [2], the “decrease in Topo II concentration” value was 31%.

Regarding `O=c1[nH]nc(-c2nnc(SCNC3CCCCC3)o2)c2ccccc12` [Compound 7g, 4-(5-(((Cyclohexylamino)methyl)thio)-1,3,4-oxadiazol-2-yl)phthalazin-1(2H)-one], the values for the IC50 with HepG2 cells (Homo sapiens) and with MCF7 cells (Homo sapiens) were 42.9 ± 3.7 µM and 45.5 ± 3.8 µM, respectively.

On to `O=C(CSc1nnc(-c2n[nH]c(=O)c3ccccc23)o1)c1ccccc1` [Compound 2c, 4-(5-((2-Oxo-2-phenylethyl)thio)-1,3,4-oxadiazol-2-yl)phthalazin-1(2H)-one], for which the IC50 in the series on HepG2 cells (Homo sapiens) is 66.1 ± 4.5 µM; in the series on MCF7 cells (Homo sapiens), 57.3 ± 4.2 µM.

As to `O=C(CSc1nnc(-c2n[nH]c(=O)c3ccccc23)o1)Nc1ccc(Cl)cc1` [Compound 4d, N-(4-Chlorophenyl)-2-((5-(4-oxo-3,4-dihydrophthalazin-1-yl)-1,3,4-oxadiazol-2-yl)thio)acetamide], the figures for the IC50 in the series with HepG2 cells (Homo sapiens) and with MCF7 cells (Homo sapiens) were 53.9 ± 3.8 µM and 49.5 ± 3.9 µM, respectively.

As for `O=c1c2ccccc2c(-c2nnc(SCNc3cccnc3)o2)nn1CNc1cccnc1` [Compound 7f, 2-((Pyridin-3-ylamino)methyl)-4-(5-(((pyridin-3-ylamino)methyl)thio)-1,3,4-oxadiazol-2-yl)phthalazin-1(2H)-one], the IC50 in the series on HepG2 cells (Homo sapiens) turned out to be 21.8 ± 2.3 µM; with MCF7 cells (Homo sapiens) it was 20.8 ± 1.9 µM.

With `Cc1ccc(NC(=O)CSc2nnc(-c3n[nH]c(=O)c4ccccc34)o2)cc1` [Compound 4c, 2-((5-(4-Oxo-3,4-dihydrophthalazin-1-yl)-1,3,4-oxadiazol-2-yl)thio)-N-(p-tolyl)acetamide], the IC50 is 28.1 ± 2.9 µM in the series on HepG2 cells (Homo sapiens) and 36.3 ± 3.2 µM with MCF7 cells (Homo sapiens).

For `O=c1[nH]nc(-c2nnc(S)o2)c2ccccc12` [Compound 1, 4-(5-mercapto-1,3,4-oxadiazol-2-yl)phthalazin-1(2H)-one], the “inhibition in cdk1 expression” value with cdk1 is roughly 78%. The “Fold induction from untreated cells Cdk1” value in the series with cdk1 (HepG2, 8 h incubation at IC50 concentration, mean ± SEM) is on record as 0.22 ± 0.03 ^a fold. For the same compound, in the series with p53, the “Fold induction from untreated cells p53” value is listed as 3.83 ± 0.11 ^a fold. Also, in [3], the “reduction in MAPK concentration compared to untreated cells” value amounted to 84%. Besides, the figures for the IC50 in the series on HepG2 cells (Homo sapiens) and in the series with MCF7 cells (Homo sapiens) were 4.5 ± 1.1 µM and 4.9 ± 0.8 µM, respectively. The “down-regulation (inhibition) of txnrd1 expression” value with txnrd1 is on record as 33%. Besides, in the series with txnrd1, the “Fold induction from untreated cells Txnrd1” value is recorded as 0.67 ± 0.03 fold. Further, the “Fold induction from untreated cells Caspase 3” value with caspase 3 was 3.10 ± 0.21 ^a fold. Moreover, the “elevation in activity of active cleaved caspase 3 compared to untreated cells” value in the series with cleaved caspase 3 is on record as roughly 7 fold. In addition, the “decrease in Topo II concentration” value in series [2] turned out to be 84%.

`O=c1[nH]nc(-c2nnc(SCc3ccccc3)o2)c2ccccc12` [Compound 2b, 4-(5-(Benzylthio)-1,3,4-oxadiazol-2-yl)phthalazin-1(2H)-one]: the IC50 was found to be 58.9 ± 4 µM in the series on HepG2 cells (Homo sapiens) and 68.2 ± 4.4 µM in the series with MCF7 cells (Homo sapiens).

In the case of `O=c1c2ccccc2c(-c2nnc(SCNc3ccccc3Cl)o2)nn1CNc1ccccc1Cl` [Compound 7c, 2-(((2-Chlorophenyl)amino)methyl)-4-(5-((((2-chlorophenyl)amino)methyl)thio)-1,3,4-oxadiazol-2-yl)phthalazin-1(2H)-one], the IC50 in the series on HepG2 cells (Homo sapiens) amounted to 17.2 ± 1.9 µM; in the series on MCF7 cells (Homo sapiens), 15.4 ± 1.2 µM; with WI-38 cells, 23.2 ± 1.2 µM.

`O=c1c2ccccc2c(-c2nnc(SCNc3ccc(Cl)cc3)o2)nn1CNc1ccc(Cl)cc1` [Compound 7b, 2-(((4-Chlorophenyl)amino)methyl)-4-(5-((((4-chlorophenyl)amino)methyl)thio)-1,3,4-oxadiazol-2-yl)phthalazin-1(2H)-one]: the IC50 stood at 33.3 ± 3.4 µM in the series on HepG2 cells (Homo sapiens) and 31.3 ± 2.8 µM in the series on MCF7 cells (Homo sapiens).

Consider `COc1cccc2c1C(=O)c1c(O)c3c(c(O)c1C2=O)C[C@@](O)(C(=O)CO)C[C@@H]3O[C@H]1C[C@H](N)[C@H](O)[C@H](C)O1` [DOX, Doxorubicin, reference compound], for which the “inhibition in cdk1 expression” value in the series with cdk1 is roughly 75%. Moreover, in [3], the “reduction in MAPK concentration compared to untreated cells” value came to 85%. The IC50 was 4.5 ± 0.3 µM with HepG2 cells (Homo sapiens), 4.2 ± 0.2 µM in the series with MCF7 cells (Homo sapiens) and 4 to 7 µM in series [1] (read-out: IC50 against all cells investigated). Also, the “down-regulation (inhibition) of txnrd1 expression” value in the series on txnrd1 stood at 56%. For the same compound, the “decrease in Topo II concentration” value in series [2] came out at 87%.

As for `CCSc1nnc(-c2n[nH]c(=O)c3ccccc23)o1` [Compound 2a, 4-(5-(Ethylthio)-1,3,4-oxadiazol-2-yl)phthalazin-1(2H)-one], the IC50 with HepG2 cells (Homo sapiens) worked out at 61.3 ± 4.2 µM; in the series with MCF7 cells (Homo sapiens) it was 55.8 ± 4 µM.

A word on the IC50: it is the concentration needed to halve the response being measured.
